Compound activity (PubChem)
In the library only some 4.6% were active in any assay of this set; here they are far more common.
CHO parental Ca: counter-screen: ATP calcium response change in parental CHO cells; inhibition, % at 5.6 µM; actives 0.63% (n = 330,000); parental CHO-K1, ATP-induced calcium, Fluo-8 fluorescence; AID 463079;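 active = inhibition above that plate's mean sample inhibition plus 3 SD, cut at about 26% in these data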;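 note: 0% = ATP-challenged DMSO wells and 100% = DMSO wells without ATP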
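Material: parental CHO cells / Compound: single nominal dose of 5.6 µM per compound / Signal: Fluo-8 fluorescence / Replicates: singlicate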
OX1R antag-1: antagonists of human orexin 1 receptor. O43613. CHO/OX1R cells, Fluo-8 calcium fluorescence, orexin A. inhibition, % at 5 µM. actives 0.43% (n = 330,000);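 active = inhibition above its plate's threshold, mean inhibition of all tested compounds on the plate plus 3 SD, cut at about 37% in these data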;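 note: 0% = orexin A challenge wells and 100% = SB-334867-A antagonist wells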
Target sequence (O43613 whole entry, looked up): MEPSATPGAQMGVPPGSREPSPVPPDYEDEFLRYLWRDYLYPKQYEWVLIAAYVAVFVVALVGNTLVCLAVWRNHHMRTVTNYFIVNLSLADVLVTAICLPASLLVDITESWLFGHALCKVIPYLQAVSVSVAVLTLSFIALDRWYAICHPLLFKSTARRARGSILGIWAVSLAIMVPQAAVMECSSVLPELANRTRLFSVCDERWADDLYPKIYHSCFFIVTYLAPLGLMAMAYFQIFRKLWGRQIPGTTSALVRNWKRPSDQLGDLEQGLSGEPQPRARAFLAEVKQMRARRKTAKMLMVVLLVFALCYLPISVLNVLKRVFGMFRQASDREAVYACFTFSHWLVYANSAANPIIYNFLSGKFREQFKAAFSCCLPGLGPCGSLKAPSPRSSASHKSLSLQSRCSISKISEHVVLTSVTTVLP
TAAR1 ag: agonists of human TAAR1. Q96RJ0. activation, % at 3 µM. AID 624467. actives 0.99% (n = 360,000). CHO RD-HGA16 TAAR1, Fluo-8 calcium fluorescence; vehicle wells 0%, saturating PEA agonist 100%;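 active = activation above the mean activation of all test compounds in the run plus 3 SD, cut at about 38% in these data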
Target sequence (Q96RJ0 whole entry, looked up): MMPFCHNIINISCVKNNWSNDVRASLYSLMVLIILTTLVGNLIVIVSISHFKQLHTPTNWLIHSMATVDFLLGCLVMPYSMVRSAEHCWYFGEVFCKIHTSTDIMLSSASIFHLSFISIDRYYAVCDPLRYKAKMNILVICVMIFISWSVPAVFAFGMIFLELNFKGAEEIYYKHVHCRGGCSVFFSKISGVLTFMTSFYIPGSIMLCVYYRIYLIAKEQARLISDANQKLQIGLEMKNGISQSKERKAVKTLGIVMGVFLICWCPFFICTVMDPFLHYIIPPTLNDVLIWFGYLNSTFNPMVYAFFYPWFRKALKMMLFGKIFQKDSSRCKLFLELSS
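Signal – calcium-sensitive Fluo-8 signal, excitation 470-495, emission 515-575 nm · System – RD-HGA16 (CHO) cells co-expressing Gα16 and hTAAR1 · Incubation – 17-24 h seeding, 75 min 37 °C dye, 30 min RT · Compound dosing – 3 µM single concentration · Repeats – no replicates (n 1)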
OX1R antag-2: antagonists of human orexin 1 receptor (OX1R); OX1R-expressing cells, FRET antagonist read-out; inhibition, % at 6.6 µM; actives 1.8% (n = 330,000); AID 485270; in the data active = inhibition mostly above about 38%, no sharp cut-off; inactive = mostly below about 40%;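 note: 0% = agonist challenge alone and 100% = reference antagonist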
GPR7 antagonist: human neuropeptides B/W receptor 1 antagonism | inhibition, % at 4.4 µM | actives 1.1% (n = 290,000) | GPR7-expressing cells, fluorescence antagonist assay | AID 1861; in the data active = inhibition above about 16%, passing the limit was not always enough;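 note: cells stimulated with the agonist NPW; 0% = agonist with vehicle and 100% = vehicle without agonist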
TAAR1 antagonist: human TAAR1 antagonism. inhibition, % at 3 µM. actives 1.5% (n = 360,000). CHO RD-HGA16 TAAR1, Fluo-8 calcium fluorescence, antagonist. AID 624466;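 active = inhibition above a per-plate cutoff, the mean inhibition of test compounds on that plate plus 3 SD, cut at about 49% in these data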;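 note: 0% = DMSO plus EC80 beta-PEA response and 100% = DMSO alone without agonist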
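Assay system: CHO-derived RD-HGA16 cells stably expressing human TAAR1 plus Gα16. Timing: 140 s kinetic read after compound, 140 s after agonist. Technique: kinetic Fluo-8 calcium fluorescence measurement. Measure: % inhibition of agonist calcium response.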
nonsel antag count: nonselective antagonism, TAAR1 counter-screen. shares compounds with TAAR1 antagonist. counterscreen cell line, calcium fluorescence, antagonist mode. inhibition, % at 3 µM. actives 77% (n = 2,400). AID 651780; in the data active = inhibition above about 22%;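 note: CHO-Ga16 host cells stimulated with ATP at an EC80 level; 0% = agonist EC80 plus vehicle and 100% = vehicle without agonist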
TAAR1 antag conf: human TAAR1 antagonism, confirmed | shares compounds with TAAR1 antagonist | TAAR1-expressing cells, fluorescence antagonist read-out | inhibition, % at 3 µM | actives 40% (n = 2,400); in the data active = inhibition above about 49%;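 note: CHO-Ga16 host cells challenged with agonist PEA near its EC80; 0% = agonist at EC80 plus vehicle and 100% = vehicle with no agonist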
Ga16 ag counter: nonselective Ga16 agonist in TAAR1 antagonist counter-screen. shares compounds with TAAR1 antagonist. Ga16-expressing cells, calcium fluorescence, agonist counterscreen. activation, % at 3 µM. actives 18% (n = 2,400). AID 651953; in the data active = activation above about 12%;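 note: 0% = vehicle wells and 100% = saturating stimulus response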
TAAR1 ag count: activates human TAAR1 in antagonist counter-screen | activation, % at 3 µM | actives 2% (n = 2,400) | hTAAR1 cell line, fluorescence activation, agonist mode | AID 651955 | shares compounds with TAAR1 antagonist; in the data active = activation above about 37%;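 note: CHO cells stably expressing TAAR1 with calcium dye readout; 0% = DMSO vehicle and 100% = full agonist response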
* marks the source's active call; other numbers are inactive results; . = no result given.

SMILES	CHO parental Ca	OX1R antag-1	TAAR1 ag	OX1R antag-2	GPR7 antagonist	TAAR1 antagonist	nonsel antag count	TAAR1 antag conf	Ga16 ag counter	TAAR1 ag count
COc1ccccc1N1CCN(C(=O)/C=C/c2ccccc2)CC1	-13.6	-24.3	15.8	12.7	-6.5	105.1*	6.1	4.8	0.6	4.0
COc1cccc2sc3ccc(C#CC4(O)CCCCC4)cc3c(=O)c12	-23.2	-27.5	16.5	11.0	-10.1	60.0*	22.2*	31.4	5.7	3.6
COc1ccc(S(=O)(=O)Cc2ccc(C(=O)N3CCN(c4cccc(C)c4)C(C)C3)o2)cc1 (centres undefined)	-3.9	-29.9	3.7	12.5	-7.7	59.5*	31.3*	38.5	9.6	8.9
CC1(c2nnnn2-c2ccc3c(c2)OCCO3)CCC(=O)N1CCc1ccc(O)cc1 (centres undefined)	.	.	0.4	.	.	-11.3	.	.	.	.
CCOC(=O)C1CCCN(C(=O)c2cc(Nc3ccc(OC)cc3)nc3ccccc23)C1 (centres undefined)	-27.8	-31.2	12.3	18.4	1.9	48.8*	28.8*	45.1	7.5	4.6
CC(=O)Nc1ccc(NC2=C(Cl)C(=O)c3ccccc3C2=O)cc1	.	.	-3.5	.	-4.0	65.0*	39.5*	46.8	-2.7	-6.2
O=C(C(=O)N1CCC(CNS(=O)(=O)c2cc(C(F)(F)F)cc(C(F)(F)F)c2)CC1)c1cccs1	.	.	-1.8	.	.	-10.6	.	.	.	.
CCN(CC(=O)Nc1c(F)cccc1F)C(=O)c1cc(-c2cccs2)nn1-c1ccccc1	-12.6	-12.6	9.2	16.2	.	72.2*	26.7*	44.4	10.0	9.4
CCCCOc1ccc(CNn2c(C)nc3ccccc3c2=O)cc1	-31.7	-3.3	10.2	5.0	-6.1	59.0*	29.0*	43.5	2.5	1.8
O=C(N/N=C/c1cccc(Oc2ccc([N+](=O)[O-])cc2[N+](=O)[O-])c1)c1cncc(Br)c1	-15.2	-8.5	21.2	22.6	11.5	55.1*	51.1*	53.8*	16.1*	11.6
COc1cccc(-c2ccc3c(c2)N(Cc2cccc(F)c2)C(=O)C(C)S3)c1 (centres undefined)	.	.	2.0	.	.	-4.3	.	.	.	.
CCOc1ccc(C(C(=O)NCC2CCCO2)N(Cc2ccccc2)C(=O)c2snc(C(N)=O)c2N)cc1 (centres undefined)	-12.2	-23.3	21.1	15.9	-6.0	57.0*	35.3*	56.7*	12.1*	17.8
Cn1c(Nc2ccc(Cl)cc2F)nc2cc(-c3ccccc3)sc2c1=O	.	.	2.1	.	.	38.4	.	.	.	.
O=C(Cc1csc(NC(=O)Nc2cccc(Cl)c2)n1)NCc1ccccn1	-22.3	-30.3	14.0	4.1	.	64.7*	29.1*	39.6	10.3	17.3
O=C1/C(=C/Nc2cccc([N+](=O)[O-])c2)CCc2ccccc21	-25.9	-42.0	-0.3	10.8	-9.0	51.4*	12.5	24.2	0.6	-5.1
CCOC(=O)c1ccc(Oc2ccc(C(F)(F)F)cn2)cc1	0.0	-3.8	8.2	15.4	-11.2	-9.2	.	.	.	.
C=CCn1c(COc2ccc(F)cc2)nnc1SCC(=O)NC1CC1	-1.2	-21.3	-0.2	14.9	.	-1.1	.	.	.	.
CC1CCN(C(=O)c2ccc(N(C)S(C)(=O)=O)cc2)CC1	-12.6	-11.0	5.5	22.9	4.8	107.5*	-2.6	-4.4	2.5	5.5
COc1ccccc1NC(=O)Nc1nc(CC(=O)Nc2cccc(F)c2)cs1	-14.8	-15.9	8.7	34.4	.	47.2	.	.	.	.
O=C(c1ccc2c(c1)C(=O)N(Cc1ccco1)C2=O)N1CCOCC1	-9.5	-11.1	10.5	17.6	-0.8	-6.5	.	.	.	.
COc1ccc(CCNC(=O)c2ccc(-c3ccc([N+](=O)[O-])cc3)o2)cc1OC	-0.1	1.3	13.0	13.5	-5.8	61.1*	22.0*	34.4	11.1	9.6
COc1ccc(-c2c(C#N)c(SCc3c(C)noc3C)nc3c2C(=O)CC(C)(C)C3)cc1	-8.7	-8.3	2.2	1.0	0.8	-8.3	.	.	.	.
Nc1nc2ccccc2cc1C(=O)NCc1cccs1	.	.	2.9	.	.	23.1	.	.	.	.
CN(Cc1ccc(F)cc1)C(=O)C(Cc1ccccc1)NC(=O)c1ccccc1 (centres undefined)	-24.0	-19.6	8.5	41.3	.	66.6*	26.8*	55.0*	8.6	7.0
COc1ccc(OC)c(NC(=O)c2nnn(CC(=O)Nc3ccc4c(c3)OCO4)c2N)c1	-2.1	-9.1	.	12.3	-5.8	.	.	.	.	.
SMILES	CHO parental Ca	OX1R antag-1	TAAR1 ag	OX1R antag-2	GPR7 antagonist	TAAR1 antagonist	nonsel antag count	TAAR1 antag conf	Ga16 ag counter	TAAR1 ag count
O=C1C(Nc2ccccc2)=C/C(=N/S(=O)(=O)c2cccs2)c2ccccc21	-23.3	-21.1	.	39.8	-6.0	.	.	.	.	.
COc1cc(/C=N/NC(=O)c2cc(-c3cccc(OC(C)C)c3)nc3ccccc23)ccc1O	-49.1	-36.0	1.0	12.4	.	53.6*	15.8	48.0	3.9	11.3
COc1ccc(CCC(=O)NCCS(=O)(=O)N2CCN(c3ccccc3OC)CC2)cc1	-20.7	-29.6	17.2	12.2	-7.8	59.0*	34.0*	52.1*	13.9*	12.6
COc1ccc(C(=O)NCCN2CCC(n3c(=O)[nH]c4ccccc43)CC2)cc1F	.	.	-0.6	.	.	10.6	.	.	.	.
CCc1ccc[n+](-c2nc3ccccc3nc2C(=C=[N-])C#N)c1	12.3	-1.5	0.6	35.1	-4.1	-12.9	.	.	.	.
COc1ccc(S(=O)(=O)N2CCCCC2)cc1C(=O)Nc1cc(C)on1	5.2	3.8	0.1	20.4	-4.7	7.0	.	.	.	.
COc1ccc(Cl)cc1NC(=O)CN(C)C(=O)c1ccc2c(c1)CC(c1ccccc1)OC2=O (centres undefined)	-10.8	-4.3	21.7	-3.7	.	65.4*	32.6*	52.5*	11.8*	13.7
COc1ccccc1C(=O)N1CCN(C(=O)[C@H](CCc2ccccc2)NC(=O)[C@H]2O[C@@H](n3cnc4c(N)ncnc43)[C@H](O)[C@@H]2O)CC1	.	.	0.3	.	.	6.8	.	.	.	.
CN(C)S(=O)(=O)c1cccc(-c2nn(-c3ccccc3)cc2/C=C2\SC(=S)NC2=O)c1	8.1	13.7	3.0	19.3	-7.3	68.4*	58.7*	56.3*	7.9	0.3
COC(=O)c1cc2c(c3c4cc(OC)ccc4n(S(=O)(=O)c4ccc(OC)cc4)c13)C(=O)N(Cc1ccc(C(F)(F)F)cc1)C2	.	.	-0.2	.	.	-26.3	.	.	.	.
O=C1NCC(c2ccccc2)C1C(=O)N/N=C/c1ccc(Cl)s1 (centres undefined)	-24.3	5.3	9.8	15.3	2.5	-3.7	.	.	.	.
Cc1ccc(SC2=C[C@@]3(O)CC[C@@H](O)[C@@](Sc4ccc(C)cc4)(C2=O)[C@H]3O)cc1	.	.	-0.5	.	.	-11.7	.	.	.	.
COC(=O)C1=C(C)N(Cc2ccccc2)C(=NCc2ccco2)N[C@H]1c1cccc(F)c1	-21.8	-1.1	14.7	6.7	.	21.0	.	.	.	.
